Compound activity deposited in PubChem BioAssay by The Scripps Research Institute Molecular Screening Center.
A selection: hits, their analogues and other compounds. The true share with any hit is near 2.5%.
HTRA1 inh: HTRA1 serine protease inhibitors, primary screen, biochemical, fluorescence polarization, HTS; recombinant HTRA1, FP-rhodamine activity-based probe; inhibition, % at 5.96 µM; hit rate 0.5% among 340,000; in the data active means inhibition above about 36%;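 further: 0% = enzyme with DMSO and 100% = wells lacking enzyme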
ABHD4 inh: ABHD4 inhibitors, primary screen, biochemical, fluorescence polarization, mouse | (Lyso)-N-acylphosphatidylethanolamine lipase (Mus musculus), Q8VD66 | purified mABHD4, FP-Rh probe fluorescence polarization | inhibition, % at 8.92 µM | hit rate 0.54% among 370,000 | AID 720543, 2013;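 active means inhibition exceeding the mean over every tested compound plus 3 SD, cut at about 30% in these data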;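 further: 0% = plate median of compound wells and 100% = S159A mutant with DMSO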
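Test system: mouse ABHD4 enzyme, wild type. Reagent: FP-Rh fluorescent activity-based probe, added after compound pre-incubation. Timing: pre-incubation 45 min, probe exposure 60 min, at 25 °C. Technique: FP readout, ex 525 nm / em 598 nm. Benchmarks: high control S159A mutant with DMSO, low control median of compound wells.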
SIAE primary: human SIAE inhibitors, primary screen, biochemical, fluorescence polarization, FP-Rh probe, 1536-well HTS | Sialate O-acetylesterase (Homo sapiens), Q9HAT2 | SIAE FP-Rh probe binding | inhibition, % at 9.66 µM | hit rate 0.69% among 370,000 | AID 1053197, 2014;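 active means inhibition above a cutoff: mean of compounds within the control limits plus 3 SD of those, cut at about 17% in these data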;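 further: 0% = plate median of compound wells and 100% = probe without SIAE protein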
Target sequence (Q9HAT2 whole entry, looked up): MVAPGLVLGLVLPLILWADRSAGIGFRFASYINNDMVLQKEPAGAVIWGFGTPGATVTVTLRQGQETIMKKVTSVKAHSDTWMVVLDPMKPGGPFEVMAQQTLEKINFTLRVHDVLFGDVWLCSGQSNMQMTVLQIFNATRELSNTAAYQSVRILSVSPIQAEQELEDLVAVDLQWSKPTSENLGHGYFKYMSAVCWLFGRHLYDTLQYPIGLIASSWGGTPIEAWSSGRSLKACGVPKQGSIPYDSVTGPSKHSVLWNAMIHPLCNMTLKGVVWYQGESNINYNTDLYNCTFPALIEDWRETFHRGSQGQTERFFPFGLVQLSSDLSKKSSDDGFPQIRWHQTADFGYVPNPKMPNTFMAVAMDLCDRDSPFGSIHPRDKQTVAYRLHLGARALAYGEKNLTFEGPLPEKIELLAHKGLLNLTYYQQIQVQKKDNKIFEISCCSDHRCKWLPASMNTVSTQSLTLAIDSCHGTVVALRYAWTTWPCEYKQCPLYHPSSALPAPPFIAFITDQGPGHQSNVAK
TCR CD3 inh: inhibitors of human TCR-CD3 interaction, primary screen, biochemical, fluorescence, TAMRA-labeled TCR probe. inhibition, % at 9.4 µM. AID 651800, 2012. hit rate 0.37% among 360,000. T-cell receptor (TCR); in the data active means inhibition above about 19%;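 further: recombinant mutant TCR 2C K166C tagged with TAMRA read by polarization; 0% = receptor in buffer alone and 100% = receptor with positive control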
PRMT1 inh: PRMT1 methyltransferase inhibitors, primary screen, biochemical, fluorescence polarization | Protein arginine N-methyltransferase 1 (Homo sapiens), Q99873 | recombinant PRMT1, activity-based probe fluorescence polarization | inhibition, % at 2.79 µM | hit rate 1.3% among 370,000 | AID 652257, 2013;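 active means inhibition above about 21% made by adding two undisclosed values, limit read from the data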
SIAE confirm: human SIAE inhibitors, retest, confirmation, biochemical, fluorescence polarization, FP-Rh probe, triplicate; shares compounds with SIAE primary; SIAE FP-Rh activity-based probe; inhibition, % at 9.66 µM; hit rate 13% among 2,300; AID 1117263, 2014;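 active means mean inhibition of the replicates above the hit cutoff set in the primary screen, cut at about 17% in these data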;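 further: 0% = SIAE with DMSO and probe and 100% = probe without SIAE; inhibitors lower polarization as more probe stays unbound to SIAE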
The depositor's hits bear a star; . = no result shown; ! = not confirmed by another sample.

SMILES | HTRA1 inh | ABHD4 inh | SIAE primary | TCR CD3 inh | PRMT1 inh | SIAE confirm
COc1ccc(OC(=O)Nc2ccccc2)cc1 | -3 | 5 | 19* | 2 | -2 | 2
COc1ccccc1C(C)NC(=O)c1ccc(NC(=O)CC2SC(N3CCCC3)=NC2=O)cc1 (stereo unspecified) | 5 | 2 | -1 | -6 | 4 | .
COc1ccc(-n2c(Cc3cccn3C)nnc2SCC(=O)Nc2nccs2)cc1 | 7 | 0 | 17* | 0 | 7 | 3
Cn1nc([N+](=O)[O-])c(C(C#N)c2nc3ccccc3n2C)c(Cl)c1=O (stereo unspecified) | 21 | 23 | 27* | 9 | 19 | 9
Cc1[nH]nc2c1C(c1ccc(-c3ccc(Cl)cc3)o1)C(C#N)=C(N)O2 (stereo unspecified) | 0 | 4 | 18* | 3 | 3 | -3
Cc1ccc(N)c([N+](=O)[O-])c1 | -1 | 0 | 1 | 5 | -8 | .
COc1ccccc1NC(=O)c1ccc(-n2ccnc2)c([N+](=O)[O-])c1 | 4 | 5 | 24* | -3 | 2 | 8
CC(C)CN(C(=O)C1CCCCC1)C1CCS(=O)(=O)C1 (stereo unspecified) | 4 | 11 | 18* | -3 | 1 | 3
O=C(CSc1n[nH]c(-c2cccnc2)n1)OC1CCCCC1 | -3 | -4 | 18* | -4 | 2 | -3
CCN(CC)CCn1c(=N)n(CCO)c2ccccc21 | -3 | 2 | 21* | -1 | 2 | -7
O=C(Cn1cc(S(=O)(=O)Cc2cccc([N+](=O)[O-])c2)c2ccccc21)N1CCOCC1 | 4 | 12 | -5 | -3 | 2 | .
CCOCN(C(=O)Cn1cnc2ccccc21)c1c(C)cccc1CC | -3 | 3 | 18* | -5 | -1 | -2
O=C(CN1CCOCC1)OCCCC1CCCCC1 | -1 | -2 | 4 | 2 | -1 | .
COc1ccc2c(c1)CCc1sc(NC(=O)c3ccc(C)cc3)nc1-2 | -9 | 10 | 18* | 4 | -2 | 1
Cc1ccc(C2CCC3(CCC(=O)N3CCOC(=O)Nc3ccc(F)cc3)CC2)cc1 (stereo unspecified) | . | -16 | 18*! | . | 4 | -12
O=C(Nc1ccc2c(c1)CCC2)c1ncoc1-c1ccccc1F | -44 | -5 | 0 | 2 | 13 | .
CN(c1ccccc1)S(=O)(=O)c1cccc(C(=O)NCC(c2cccs2)N2CCOCC2)c1 (stereo unspecified) | 4 | -7 | -5 | 2 | 1 | .
CCOC(=O)c1nn(-c2ccccc2)c(=O)c2c(N)scc12 | 2 | 6 | 1 | -20 | 17 | .
Cc1cc[n+](-c2[nH]c(=O)sc2/C=N/N=C(\[O-])CCn2c3ccccc3c3ccccc32)cc1 | . | 14 | 24* | -5 | 5 | 11
CCOc1ccc(N=CNc2ccc(OCC)cc2)cc1 | -2 | -3 | -4 | 3 | 2 | .
Cc1ccc2cccc(N)c2n1 | 12 | 5 | 32* | 10 | 0 | 5
Cc1ccc(-c2n[nH]c(=O)c3ccccc23)cc1N | 4 | -1 | 7 | 13 | 0 | .
CCCCCCCCNS(=O)(=O)CC1NCc2ccc(C)cc21 (stereo unspecified) | . | -7 | 4 | . | 1 | .
O=C(O)COc1ccccc1C=NNc1ccc([N+](=O)[O-])cc1S(=O)(=O)Nc1ccc(Cl)cc1 | -45 | 5 | -12 | -2 | 13 | .
Cc1[nH]c2ccccc2c1/C=N/n1cnnc1 | -1 | -6 | 6 | 4 | -3 | .
SMILES | HTRA1 inh | ABHD4 inh | SIAE primary | TCR CD3 inh | PRMT1 inh | SIAE confirm
CC(NC(=O)c1ccccc1)C(=O)N/N=C/c1ccco1 (stereo unspecified) | 1 | -3 | 18* | -5 | 1 | -1
O=C(O)c1ccccc1NN=Cc1ccccc1 | 3 | 6 | 18* | -8 | 0 | 2
CCOc1ccc(NC(=O)CN(C)C(=O)COc2cccc3c2OC(C)(C)C3)cc1OCC | 6 | 5 | -2 | -9 | 2 | .
CCOC(=O)C1=CCN(S(=O)(=O)c2ccc(C)cc2)C1c1ccccc1F (stereo unspecified) | . | -18 | 1 | 1 | 5 | .
COc1ccc(N(C(=O)c2ccco2)C(C(=O)NC2CCCC2)c2ccc(N(C)C)cc2)cc1OC (stereo unspecified) | 2 | 1 | 26* | 0 | -4 | 4
Cc1nc(N)c(C#N)c(-c2ccc3c(c2)OCO3)c1C | -2 | -3 | 0 | -2 | 4 | .
COc1cccc(C(=O)C2CCCN(Cc3cn(CC(N)=O)c4ccccc34)C2)c1 (stereo unspecified) | 3 | -5 | 19* | -3 | -5 | 0
O=C(Nc1cccc(S(=O)(=O)N2CCOCC2)c1)c1cn(-c2ccccc2)nc1-c1ccccc1 | -57 | -25 | -137 | 10 | -1 | .
Nc1sc(-c2ccccc2)cc1C(=O)NCCc1c[nH]c2ccccc12 | . | 1 | 26* | -2 | 5 | 8
O=C(Nc1ccc(Cl)cc1C(F)(F)F)c1ccccc1Cl | -8 | -3 | 29* | -8 | -3 | -5
COc1cccc(OCc2cc(C(=O)NCc3cnc4ccccn34)no2)c1 | -4 | -1 | 12 | 3 | -4 | .
C=CCNC(=O)C(=O)NCC1CCCN1S(=O)(=O)c1cccs1 (stereo unspecified) | -3 | 3 | 20* | 5 | -1 | 5
Cc1c(N/C(=N/S(=O)(=O)c2ccc(Cl)cc2)c2ccccc2)c(=O)n(-c2ccccc2)n1C | . | -6 | -2 | -1 | 3 | .
NC(=S)Nc1ccc(F)cc1F | 2 | 3 | 22* | 4 | -3 | 2
COC(=O)C1CCN(C(=O)COC(=O)CNC(=O)c2ccc(Cl)cc2Cl)CC1 | 11 | 2 | 20* | -5 | -3 | -4
O=Nc1c(O)ccc2cc(S(=O)(=O)O)ccc12 | 1 | . | . | . | . | .
CCn1cnc2c(oc3ccccc32)c1=O | -8 | -4 | 20* | 0 | -4 | 1
Nc1ccc(-c2n[nH]c(=O)c3ccccc23)cc1N | -23 | -2 | 19* | 6 | 4 | 7
CC#CCCCC(=O)Nc1ccccc1C(=O)O | 4 | -2 | 19* | 7 | -2 | 3
